According to ChEMBL document CHEMBL1137637, “Quinuclidine derivatives as potential antiparasitics” (Antimicrob Agents Chemother, 2007):
Converted amounts (≈) assume the structure as drawn.

Experiments:
Squalene synthase = target: T1, Squalene synthase (Homo sapiens, UniProt P37268); assay: Inhibition of human recombinant squalene synthase expressed in Escherichia coli BL21(DE3 pLysS) up to 1 uM by liquid scintillation counter
T1 sequence (P37268 whole entry): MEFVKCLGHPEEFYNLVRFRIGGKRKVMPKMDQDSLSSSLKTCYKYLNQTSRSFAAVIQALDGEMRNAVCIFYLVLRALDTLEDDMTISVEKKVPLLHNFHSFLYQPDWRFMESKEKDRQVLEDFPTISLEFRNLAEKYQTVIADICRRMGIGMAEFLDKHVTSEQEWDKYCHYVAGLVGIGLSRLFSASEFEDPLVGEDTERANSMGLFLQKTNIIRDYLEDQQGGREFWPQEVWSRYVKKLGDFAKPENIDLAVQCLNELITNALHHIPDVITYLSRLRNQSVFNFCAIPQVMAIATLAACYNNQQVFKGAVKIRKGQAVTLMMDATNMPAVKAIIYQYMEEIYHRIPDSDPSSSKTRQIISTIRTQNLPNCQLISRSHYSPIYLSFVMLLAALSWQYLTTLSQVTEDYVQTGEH
Procedure, shortened: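 Human SQS in extracts of E. coli BL21(DE3 pLysS) carrying pHSS16, assayed under the same conditions as the L. major enzyme. Buffer: phosphate pH 7.4, MgCl2, CHAPS, Tween 80, DTT, BSA, and NADPH with a regenerating system. Substrate 0.5 μM radiolabelled farnesyl pyrophosphate. Squalene band radioactivity counted by scintillation.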

[1] = target: T2, Farnesyltransferase, putative (Leishmania major, UniProt Q4Q5W4); assay: Inhibition of Leishmania major recombinant squalene synthase expressed in Escherichia coli by liquid scintillation counter
T2 sequence (Q4Q5W4 whole entry): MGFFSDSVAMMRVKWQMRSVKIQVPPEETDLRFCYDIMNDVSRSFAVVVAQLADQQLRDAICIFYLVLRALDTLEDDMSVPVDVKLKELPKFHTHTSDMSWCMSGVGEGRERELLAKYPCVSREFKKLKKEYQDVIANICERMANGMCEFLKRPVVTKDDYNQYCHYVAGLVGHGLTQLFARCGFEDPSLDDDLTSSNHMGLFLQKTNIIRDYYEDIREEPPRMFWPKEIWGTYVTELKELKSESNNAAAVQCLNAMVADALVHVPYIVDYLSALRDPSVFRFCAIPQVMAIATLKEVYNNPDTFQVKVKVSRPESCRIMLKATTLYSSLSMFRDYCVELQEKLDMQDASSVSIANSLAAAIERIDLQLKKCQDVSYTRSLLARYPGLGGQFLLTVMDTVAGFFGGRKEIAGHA
Procedure, shortened: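 Soluble E. coli extract expressing L. major SQS truncated by 16 N-terminal and 40 C-terminal residues. Buffer: 50 mM phosphate pH 7.4, 20 mM MgCl2, 5 mM CHAPS, 1% Tween 80, 10 mM DTT, BSA, 0.25 mM NADPH, and a glucose-6-phosphate/G6PDH regenerating system. Substrate 0.5 μM radiolabelled farnesyl pyrophosphate. Squalene band counted by scintillation. IC50 from hyperbolic plot of five concentrations in duplicate, usually run twice.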

Leishmania amazonensis [2] = assay: Antileishmanial activity against Leishmania mexicana amazonensis promastigotes by trypan blue exclusion method; type: functional, organism-based
Procedure, shortened: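 L. mexicana amazonensis promastigotes cultured in liver infusion-tryptose medium with lactalbumin and 10% FCS at 26°C, unagitated. Cultures started at 2 × 10⁶ cells/ml and drug added at 0.5–1 × 10⁷ cells/ml. Density counted by electronic particle counter and hemocytometer. Viability by trypan blue exclusion. Triplicate growth experiments.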

Leishmania donovani = assay: Antileishmanial activity against Leishmania donovani MHOM/ET/67/L82 axenic amastigotes after 72 hrs by resazurin assay; type: functional, organism-based; settings: MHOM/ET/67/L82, 72 h
Procedure, shortened: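 L. donovani MHOM/ET/67/L82 amastigotes grown axenically at 37°C in synthetic minimal medium at pH 5.4 with 10% heat-inactivated FBS under 5% CO2. 1 × 10⁵ amastigotes per well with seven threefold dilutions, 30 to 0.041 μg/ml. After 72 h, resazurin added for 2–4 h more. Fluorescence read at ex 536/em 588 nm. IC50 taken from sigmoidal curve. Run in duplicate, with an independent repeat for actives.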

L6 = assay: Cytotoxicity against rat L6 cells after 72 hrs by resazurin assay; type: cell-based; settings: L6, 72 h
Procedure, shortened: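 L-6 cells seeded at 4 × 10⁴ cells/ml in RPMI 1640 with 10% FBS and 2 mM L-glutamine. After 24 h, medium replaced with serial drug dilution and incubated for 72 h at 37°C in 5% CO2. Resazurin added for 2–4 h, fluorescence read at ex 536/em 588 nm. IC50 from sigmoidal curve. Duplicate, with an independent repeat for actives.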

Trypanosoma cruzi = assay: Antitrypanosomal activity against trypomastigotes of Trypanosoma cruzi Tulahuen C2C4 containing lacZ gene in rat L6 cells after 4 days by chlorophenol red-beta-D-galactopyranoside/Nonidet assay; type: functional, organism-based; settings: Tulahuen C2C4, L6, 96 h
Procedure, shortened: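 L-6 rat myoblasts seeded at 2,000 cells/well in RPMI 1640 with 10% FBS and 2 mM L-glutamine. After 24 h, 5,000 T. cruzi Tulahuen C2C4 lacZ trypomastigotes added with serial drug dilution. Incubated at 37°C in 5% CO2 for 4 days. CPRG/Nonidet substrate added and colour read at 540 nm after 2–4 h. IC50 from sigmoidal curve. Duplicate determinations.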

[3] = test system: Trypanosoma brucei rhodesiense; assay: Trypanocidal activity against Trypanosoma brucei rhodesiense STIB 900 bloodstream form after 72 hrs by resazurin assay; type: functional, organism-based; settings: STIB 900, 72 h
Procedure, shortened: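 T. b. rhodesiense STIB 900 bloodstream forms in MEM with 2-mercaptoethanol and 15% heat-inactivated horse serum, with serial drug dilutions. Incubated 72 h at 37°C in 5% CO2. Resazurin added for 2–4 h more, fluorescence read at ex 536/em 588 nm. IC50 from sigmoidal curve. Duplicate, with an independent repeat for actives.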

Plasmodium falciparum = assay: Antiplasmodial activity after 48 hrs against chloroquine and pyrimethamine-resistant Plasmodium falciparum K1 in human erythrocytes by [3H]hypoxanthine uptake; type: functional, organism-based
Procedure, shortened: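 P. falciparum K1 in human red cells in RPMI 1640 with 5% Albumax, exposed to serial drug dilutions. Incubated 48 h at 37°C under reduced oxygen, then 0.5 μCi [³H]hypoxanthine per well for 24 h more. Cells harvested onto glass-fibre filters and counted by scintillation. Result expressed as % of untreated control, with IC50 from sigmoidal curve. Duplicate, plus an independent repeat for actives.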

Leishmania amazonensis [4] = assay: Inhibition of sterol biosynthesis in Leishmania mexicana amazonensis promastigotes assessed as reduction in exogenous cholesterol level at 10 uM after 96 hrs by gas-liquid chromatography; type: functional; set-up: scale not given: the % may be the effect or the level left
Procedure, shortened: (§1)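 L. mexicana promastigotes exposed to compound for 96 h. Total lipids extracted and neutral sterols separated from polar lipids by silicic acid column chromatography. Sterols analysed by TLC and by quantitative capillary gas-liquid chromatography with mass spectrometry. Composition expressed as mass % of free sterols, compared with untreated control.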

Leishmania amazonensis [5] = assay: Inhibition of sterol biosynthesis in Leishmania mexicana amazonensis promastigotes assessed as reduction in endogenous 5-dehydro episterol level at 10 uM after 96 hrs by gas-liquid chromatography; type: functional; set-up: scale not given: the % may be the effect or the level left; procedure, shortened: as §1
Leishmania amazonensis [6] = assay: Inhibition of sterol biosynthesis in Leishmania mexicana amazonensis promastigotes assessed as reduction in endogenous cholesta-5,7,24-trien-3beta-ol level at 10 uM after 96 hrs by gas-liquid chromatography; type: functional; set-up: scale not given: the % may be the effect or the level left; procedure, shortened: as §1
Leishmania amazonensis [7] = assay: Inhibition of sterol biosynthesis in Leishmania mexicana amazonensis promastigotes assessed as reduction in endogenous cholesta-7,24-dien-3beta-ol level at 10 uM after 96 hrs by gas-liquid chromatography; type: functional; set-up: scale not given: the % may be the effect or the level left; procedure, shortened: as §1
Leishmania amazonensis [8] = assay: Inhibition of sterol biosynthesis in Leishmania mexicana amazonensis promastigotes assessed as reduction in endogenous episterol level at 10 uM after 96 hrs by gas-liquid chromatography; type: functional; set-up: scale not given: the % may be the effect or the level left; procedure, shortened: as §1
Leishmania amazonensis [9] = assay: Inhibition of sterol biosynthesis in Leishmania mexicana amazonensis promastigotes assessed as reduction in endogenous cholesta-5,7,24-trien-3beta-ol level at 3 uM after 96 hrs by gas-liquid chromatography; type: functional; set-up: scale not given: the % may be the effect or the level left; procedure, shortened: as §1
Leishmania amazonensis [10] = assay: Inhibition of sterol biosynthesis in Leishmania mexicana amazonensis promastigotes assessed as reduction in exogenous cholesterol level at 3 uM after 96 hrs by gas-liquid chromatography; type: functional; set-up: scale not given: the % may be the effect or the level left; procedure, shortened: as §1
Leishmania amazonensis [11] = assay: Inhibition of sterol biosynthesis in Leishmania mexicana amazonensis promastigotes assessed as reduction in endogenous 5-dehydro episterol level at 3 uM after 96 hrs by gas-liquid chromatography; type: functional; set-up: scale not given: the % may be the effect or the level left; procedure, shortened: as §1
Leishmania amazonensis [12] = assay: Inhibition of sterol biosynthesis in Leishmania mexicana amazonensis promastigotes assessed as reduction in endogenous episterol level at 3 uM after 96 hrs by gas-liquid chromatography; type: functional; set-up: scale not given: the % may be the effect or the level left; procedure, shortened: as §1
Leishmania amazonensis [13] = assay: Inhibition of sterol biosynthesis in Leishmania mexicana amazonensis promastigotes assessed as reduction in endogenous cholesta-7,24-dien-3beta-ol level at 3 uM after 96 hrs by gas-liquid chromatography; type: functional; set-up: scale not given: the % may be the effect or the level left; procedure, shortened: as §1
Leishmania amazonensis [14] = assay: Inhibition of sterol biosynthesis in Leishmania mexicana amazonensis promastigotes assessed as reduction in endogenous cholesta-5,7,24-trien-3beta-ol level at 1 uM after 96 hrs by gas-liquid chromatography; type: functional; set-up: scale not given: the % may be the effect or the level left; procedure, shortened: as §1
Leishmania amazonensis [15] = assay: Inhibition of sterol biosynthesis in Leishmania mexicana amazonensis promastigotes assessed as reduction in exogenous cholesterol level at 1 uM after 96 hrs by gas-liquid chromatography; type: functional; set-up: scale not given: the % may be the effect or the level left; procedure, shortened: as §1
Leishmania amazonensis [16] = assay: Inhibition of sterol biosynthesis in Leishmania mexicana amazonensis promastigotes assessed as reduction in endogenous 5-dehydro episterol level at 1 uM after 96 hrs by gas-liquid chromatography; type: functional; set-up: scale not given: the % may be the effect or the level left; procedure, shortened: as §1
Leishmania amazonensis [17] = assay: Inhibition of sterol biosynthesis in Leishmania mexicana amazonensis promastigotes assessed as reduction in endogenous episterol level at 1 uM after 96 hrs by gas-liquid chromatography; type: functional; set-up: scale not given: the % may be the effect or the level left; procedure, shortened: as §1

| SMILES | IC50 (Squalene synthase) | IC50 [1] | MIC (Leishmania amazonensis [2]) | IC50 (Leishmania donovani) | IC50 (L6) | IC50 (Trypanosoma cruzi) | IC50 [3] | IC50 (Plasmodium falciparum) | Activity (Leishmania amazonensis [4]) | Activity (Leishmania amazonensis [5]) | Activity (Leishmania amazonensis [6]) | Activity (Leishmania amazonensis [8]) | Activity (Leishmania amazonensis [10]) | Activity (Leishmania amazonensis [11]) | further results |
| --- | --- | --- | --- | --- | --- | --- | --- | --- | --- | --- | --- | --- | --- | --- | --- |
| C(=C1\CN2CCC1CC2)/c1ccc(C2OCCO2)cc1 | Not Active | > 1 µM | 10 µM (≈ 2.71 µg/mL) | 77.7 µM | 239 µM | 30.2 µM | 10.3 µM | 10 µM | 42.1% | 57.9% | – | – | – | – | – |
| c1ccc(CC2CN3CCC2CC3)cc1 (stereo not given) | Not Active | > 1 µM | > 10 µM | > 149 µM | > 447 µM | 130 µM | 60.6 µM | 5.4 µM | 14.9% | 2.8% | 23.2% | 51.3% | – | – | Activity (Leishmania amazonensis [7]): 2.9% |
| C(=C1/CN2CCC1CC2)/c1ccc(C2OCCO2)cc1 | Not Active | > 1 µM | > 10 µM | 82.1 µM | 136 µM | 46 µM | 5.5 µM | 12.3 µM | 25.4% | 16.1% | 18.5% | 14.2% | – | – | – |
| c1ccc2cc(CC3CN4CCC3CC4)ccc2c1 (stereo not given) | Not Active | > 1 µM | 3 µM (≈ 0.754 µg/mL) | > 119 µM | 98.2 µM | 25.4 µM | 2.5 µM | 1.8 µM | – | – | – | – | 26.4% | 49.6% | Activity (Leishmania amazonensis [9]): 11.2%; Activity (Leishmania amazonensis [12]): 9.3%; Activity (Leishmania amazonensis [13]): 3.5% |
| C(=C1/CN2CCC1CC2)/c1ccc2ccccc2c1 | Not Active | > 1 µM | 3 µM (≈ 0.748 µg/mL) | 88.2 µM | 25.6 µM | 2.8 µM | 0.5 µM | 0.9 µM | – | – | – | – | 57.8% | 42.2% | – |
| c1ccc(-c2ccc(CC3CN4CCC3CC4)cc2)cc1 (stereo not given) | Not Active | > 1 µM | 1 µM (≈ 0.277 µg/mL) | > 108 µM | 20.5 µM | 4.7 µM | 0.7 µM | 2.8 µM | – | – | – | – | – | – | Activity (Leishmania amazonensis [14]): 10.4%; Activity (Leishmania amazonensis [15]): 51.1%; Activity (Leishmania amazonensis [16]): 30.3%; Activity (Leishmania amazonensis [17]): 8.2% |
